14 compounds from PubChem BioAssay can be followed below.

Activity calls are given as the source filed them.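 The calls were made as follows, unless noted: active = viability at or below 30% in both replicate assays; inconclusive = viability at or below 30% in just one of the two assays; inactive = the rest.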

Experiment [1] can be described thus: Her2 expression decrease, cell viability multiplex – SKBR3 breast tumor cells, AlphaScreen, ATP viability, primary screen (AID 461;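 active = Her2 level under about 52% in both replicate screens, with viability over 70% of control, limit read from the data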;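 as to Her2 level: lower value means less Her2 protein in the cells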;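 as to viability: percent of carrier control wells set as 100% viability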). Particulars: SKBR3 Her2 protein level, 18-24 h, measured here: SKBR3 viability, ATP luminescence, at 10 µM. Background: In Alpha technology, singlet oxygen from a donor bead excites a nearby acceptor bead.
The target in experiment [2] is Receptor tyrosine-protein kinase erbB-2 (Homo sapiens) (UniProt P04626). Described as above. As to conditions: 18-24 h, at 10 µM, stronger effect = lower value.
Chain of Receptor tyrosine-protein kinase erbB-2 (Homo sapiens) (P04626 whole entry, looked up): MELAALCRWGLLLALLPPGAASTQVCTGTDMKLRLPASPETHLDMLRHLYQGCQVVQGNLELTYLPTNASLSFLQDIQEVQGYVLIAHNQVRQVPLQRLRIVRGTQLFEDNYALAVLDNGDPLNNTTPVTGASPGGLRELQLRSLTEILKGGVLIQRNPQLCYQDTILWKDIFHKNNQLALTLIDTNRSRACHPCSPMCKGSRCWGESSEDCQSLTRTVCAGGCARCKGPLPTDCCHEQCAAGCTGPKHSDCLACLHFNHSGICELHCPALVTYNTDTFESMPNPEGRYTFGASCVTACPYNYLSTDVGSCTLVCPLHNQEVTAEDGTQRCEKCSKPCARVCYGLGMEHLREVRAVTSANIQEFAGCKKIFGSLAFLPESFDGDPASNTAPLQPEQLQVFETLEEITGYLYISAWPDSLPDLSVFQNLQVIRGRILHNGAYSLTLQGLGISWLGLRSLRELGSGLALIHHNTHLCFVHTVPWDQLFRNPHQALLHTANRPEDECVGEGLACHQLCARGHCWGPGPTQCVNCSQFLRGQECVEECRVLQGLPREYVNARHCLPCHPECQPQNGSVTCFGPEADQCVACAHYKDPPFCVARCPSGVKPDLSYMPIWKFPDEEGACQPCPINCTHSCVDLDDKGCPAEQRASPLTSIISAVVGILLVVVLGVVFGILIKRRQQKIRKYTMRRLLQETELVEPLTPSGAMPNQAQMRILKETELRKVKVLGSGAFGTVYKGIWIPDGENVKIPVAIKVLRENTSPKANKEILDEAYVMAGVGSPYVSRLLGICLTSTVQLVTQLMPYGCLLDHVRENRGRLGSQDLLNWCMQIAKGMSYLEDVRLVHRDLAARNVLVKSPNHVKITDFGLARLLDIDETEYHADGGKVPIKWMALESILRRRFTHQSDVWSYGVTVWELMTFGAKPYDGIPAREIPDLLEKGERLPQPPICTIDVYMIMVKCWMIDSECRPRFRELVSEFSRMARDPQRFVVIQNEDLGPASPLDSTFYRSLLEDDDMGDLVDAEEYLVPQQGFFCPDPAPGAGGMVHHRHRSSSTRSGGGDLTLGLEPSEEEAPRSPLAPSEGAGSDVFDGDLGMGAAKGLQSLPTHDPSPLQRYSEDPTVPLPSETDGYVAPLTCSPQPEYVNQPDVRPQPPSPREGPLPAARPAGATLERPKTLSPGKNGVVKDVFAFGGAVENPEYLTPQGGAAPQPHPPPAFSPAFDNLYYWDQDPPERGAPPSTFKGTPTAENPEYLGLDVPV
The nature of experiment [3]: reduced viability of SK-BR-3 breast cancer cells – cell-based, 24 h, human, pilot screen (AID 572;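 active = viability at or below 10% of carrier control in both of two separate runs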;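 also: compound exposure lasted between 18 and 24 h rather than exactly 24 h; 100% = carrier-treated control wells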). Particulars: SK-BR-3 viability, CellTiter-Glo luminescence, at 10 µM, stronger effect = lower value. (ATP-based viability assays read luminescence as a measure of living cells.)
A short description of experiment [4]: HUVEC growth inhibition – cell-based, human, primary screen (AID 575).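 Also: 100% = median of untreated cell wells with 0.1% DMSO on each plate.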 Particulars: HUVEC proliferation, CellTiter-Glo luminescence, 72 h; at 10 µM; stronger effect = lower value. A digest of the protocol: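 material = primary HUVEC, no more than 12 passages | input = 1250 cells per well | controls = vehicle and MePR control wells | measured by = CTG luminescence | times = 72 h compound incubation | format = collagen-coated 384-well format | read-out = % viability vs DMSO wells | doses = single 10 µM dose, 0.1% DMSO, from 5x medium stock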

Experiment [5] is described as follows: H69AR cell proliferation blockers – human, duplicate replicates, primary screen (AID 580;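 active = viability at or under a set limit in both replicates, limit being median viability minus 3 SD, cut at about 48% in these data, passing the limit was not always enough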;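 also: 100% = mean luminescence of untreated wells and 0% = no signal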). Particulars: H69AR lung tumor cells viability, ATP luminescence, 72 h; at 10 µM; stronger effect = lower value.
Experiment [6] can be described thus: MRP1 drug-resistance reversers in H69AR cells – cell-based, doxorubicin co-treatment, pilot screen (AID 601;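 active = viability loss from added drug above about 55%, and viability with drug at most 40%, in both replicates, limit read from the data, passing the limit was not always enough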). Particulars: CellTiter-Glo, 72 h, at 10 µM; for differential viability (reversal): stronger effect = higher value.
The nature of experiment [7]: yeast transport mutant growth inhibition pilot in 384-well plates, post-Golgi transport modulator project (AID 636; in the data active = inhibition above about 31%). As to conditions: absorbance 615 nm, about 18 h, stronger effect = higher value.
Experiment [8] in a line: growth suppression of yeast trafficking mutant, preliminary HTS, modulators of trafficking downstream of Golgi apparatus project, 1536-format plate, OD 615 nm (AID 637; in the data active = inhibition above about 30%). As to conditions: yeast transport mutant growth, absorbance 615 nm, 18 h; stronger effect = higher value.
Setting [9] is: H69AR cells + 2 uM doxorubicin, measured here: viability with 2 uM doxorubicin, stronger effect = lower value.
Where [10] appears, read: H69AR cells, compound alone cytotoxicity.

Consider `C/C=C/c1ccc(OCCn2cncn2)c(OC)c1`, for which the viability in experiment [1] is 98.5%; in experiment [3], 98.5% (inactive); in experiment [4], 95.6% (inactive); in experiment [5], 89.8% (inactive); in experiment [6] (setting [9]), 88.7%; in experiment [6] (setting [10]) it was 89.8%. In experiment [2], the Her2 level is 126% (inactive). For the same compound, the differential viability (reversal) in experiment [6] (H69AR cells + 2 uM doxorubicin) is 1.09% (inactive). Moreover, the inhibition in experiment [7] is 0.14% (inactive); in experiment [8], 0.66% (inactive).
Regarding `CC(=O)N1CCN(Cc2ccc(Br)s2)CC1`, the viability is 93.5% in experiment [1]; 93.5% (inactive) in experiment [3]; 86.3% (inactive) in experiment [4]; 99.3% (inactive) in experiment [5]; 88.3% in experiment [6] (setting [9]); 99.3% in experiment [6] (setting [10]). Further, the Her2 level in experiment [2] was 88% (inactive). Moreover, the differential viability (reversal) in experiment [6] (H69AR cells + 2 uM doxorubicin) was 11.1% (inactive). The inhibition is -3.51% (inactive) in experiment [7] and -1.31% (inactive) in experiment [8].
As to `Cc1ccc(S(=O)(=O)C2(C(=O)Nc3nccs3)CC2)cc1`, the viability in experiment [1] was 95%; in experiment [3], 95% (inactive); in experiment [4] it was 93.7% (inactive); in experiment [5], 101% (inactive); in experiment [6] (setting [9]), 95%; in experiment [6] (setting [10]), 101%. The Her2 level in experiment [2] was 95% (inactive). Besides, the differential viability (reversal) in experiment [6] (H69AR cells + 2 uM doxorubicin) was 5.59% (inactive). Further, the values for the inhibition in experiment [7] and in experiment [8] were -2.44% (inactive) and -2.33% (inactive), respectively.
Regarding `COc1cccc(-c2cc(C(=O)NCc3ccc(Cl)cc3)no2)c1`, the viability is 84% in experiment [1]; 84% (inactive) in experiment [3]; 97% (inactive) in experiment [4]; 89.3% (inactive) in experiment [5]; 84.2% in experiment [6] (setting [9]); 89.3% in experiment [6] (setting [10]). Moreover, the Her2 level in experiment [2] was 94% (inactive). Further, the differential viability (reversal) in experiment [6] (H69AR cells + 2 uM doxorubicin) was 5.11% (inactive). The inhibition in experiment [7] was -6.62% (inactive); in experiment [8], 0.82% (inactive).
As for `Nn1c(SCc2csc(-c3ccccc3)n2)nnc1-c1cccs1`, the viability in experiment [1] is 83%; in experiment [3], 83% (inactive); in experiment [4], 85.2% (inactive); in experiment [5], 97.3% (inactive); in experiment [6] (setting [9]), 91.2%; in experiment [6] (setting [10]), 97.3%. The Her2 level in experiment [2] was 82.5% (inactive). Besides, in experiment [6] (H69AR cells + 2 uM doxorubicin), the differential viability (reversal) was 6.11% (inactive). For the same compound, the inhibition in experiment [7] was -9.05% (inactive); in experiment [8], 5.25% (inactive).
As to `O=C(O)CCCc1nc(-c2ccccc2)no1`, the viability in experiment [1] was 91.5%; in experiment [3], 91.5% (inactive); in experiment [4] it was 96% (inactive); in experiment [5] it was 97% (inactive); in experiment [6] (setting [9]), 97.8%; in experiment [6] (setting [10]), 97%. Moreover, in experiment [2], the Her2 level was 87.5% (inactive). For the same compound, the differential viability (reversal) in experiment [6] (H69AR cells + 2 uM doxorubicin) was -0.87% (inactive). In addition, the values for the inhibition in experiment [7] and in experiment [8] were -4.53% (inactive) and 0.95% (inactive), respectively.
For the compound `Cc1cccc(C2CC(c3ccc(Br)cc3)Nc3nc(N)nn32)c1` (stereo not given), the viability in experiment [1] is 92.5%; in experiment [3], 92.5% (inactive); in experiment [4], 72.6% (inactive); in experiment [5], 87.6% (inactive); in experiment [6] (setting [9]), 102%; in experiment [6] (setting [10]) it was 87.6%. The Her2 level in experiment [2] is 94% (inactive). Moreover, the differential viability (reversal) in experiment [6] (H69AR cells + 2 uM doxorubicin) is -14.7% (inactive). Also, the inhibition in experiment [7] is -4.4% (inactive); in experiment [8], 2.33% (inactive).
Take `CN(C)c1nc(SCCOC(=O)c2ccccc2)nc(N(C)C)n1`: the viability in experiment [1] was 96%; in experiment [3] it was 96% (inactive); in experiment [4], 82.1% (inactive); in experiment [5], 101% (inactive); in experiment [6] (setting [9]) it was 85%; in experiment [6] (setting [10]) it was 101%. Moreover, in experiment [2], the Her2 level is 80.5% (inactive). Also, the differential viability (reversal) in experiment [6] (H69AR cells + 2 uM doxorubicin) was 16.4% (inactive). The inhibition is -4.47% (inactive) in experiment [7] and -2.67% (inactive) in experiment [8].
Regarding `O=C(c1cnn2c(C(F)F)cc(C3CC3)nc12)N1CCOCC1`, the viability in experiment [1] was 104%; in experiment [3] it was 104% (inactive); in experiment [4], 107% (inactive); in experiment [5], 113% (inactive); in experiment [6] (setting [9]) it was 93.5%; in experiment [6] (setting [10]) it was 113%. The Her2 level in experiment [2] is 102% (inactive). Besides, the differential viability (reversal) in experiment [6] (H69AR cells + 2 uM doxorubicin) is 19.2% (inactive). Besides, the inhibition in experiment [7] was -3.29% (inactive); in experiment [8], -10.2% (inactive).
As to `Cn1c(=O)c2c(nc(NCCCO)n2CCc2ccccc2)n(C)c1=O`, the viability in experiment [1] was 94%; in experiment [3], 94% (inactive); in experiment [4] it was 93.7% (inactive); in experiment [5], 87.1% (inactive); in experiment [6] (setting [9]), 89.4%; in experiment [6] (setting [10]), 87.1%. For the same compound, the Her2 level in experiment [2] is 138% (inactive). In addition, in experiment [6] (H69AR cells + 2 uM doxorubicin), the differential viability (reversal) is -2.35% (inactive). Further, the inhibition was 5.45% (inactive) in experiment [7] and -2.83% (inactive) in experiment [8].
For the compound `CCN(CC)S(=O)(=O)N1CCC(C(=O)NCC2COc3ccccc3O2)CC1` (stereo not given), the viability is 94% in experiment [1]; 94% (inactive) in experiment [3]; 109% (inactive) in experiment [4]; 97.3% (inactive) in experiment [5]; 107% in experiment [6] (setting [9]); 97.3% in experiment [6] (setting [10]). The Her2 level in experiment [2] is 114% (inactive). Further, in experiment [6] (H69AR cells + 2 uM doxorubicin), the differential viability (reversal) is -9.32% (inactive). Besides, the figures for the inhibition in experiment [7] and in experiment [8] were -0.79% (inactive) and 3.65% (inactive), respectively.
As for `COC(=O)c1ccccc1NC(=O)c1cc(-c2ccc(OC)c(OC)c2)on1`, the viability in experiment [1] is 99%; in experiment [3] it was 99% (inactive); in experiment [4] it was 114% (inactive); in experiment [5], 77.8% (inactive); in experiment [6] (setting [9]) it was 72%; in experiment [6] (setting [10]), 77.8%. Also, the Her2 level in experiment [2] is 90.5% (inactive). Also, the differential viability (reversal) in experiment [6] (H69AR cells + 2 uM doxorubicin) is 5.72% (inactive). For the same compound, the inhibition in experiment [7] was -7.57% (inactive); in experiment [8] it was -8% (inactive).
On to `O=C1CCCCCN1CSc1nc2ccccc2s1`, for which the viability in experiment [1] was 123%; in experiment [3], 123% (inactive); in experiment [4], 80.5% (inactive); in experiment [5] it was 88% (inactive); in experiment [6] (setting [9]), 83.3%; in experiment [6] (setting [10]), 88%. In experiment [2], the Her2 level is 101% (inactive). The differential viability (reversal) in experiment [6] (H69AR cells + 2 uM doxorubicin) was 4.73% (inactive). Moreover, the figures for the inhibition in experiment [7] and in experiment [8] were -5.45% (inactive) and -2.62% (inactive), respectively.
Take `CC(=O)Nc1c(O)nc(SCC(=O)Nc2nnc(CC(C)C)s2)[nH]c1=O`: the viability in experiment [1] was 86.5%; in experiment [3], 86.5% (inactive); in experiment [4] it was 98.2% (inactive); in experiment [5], 93.6% (inactive); in experiment [6] (setting [9]), 102%; in experiment [6] (setting [10]) it was 93.6%. The Her2 level in experiment [2] is 99.5% (inactive). In addition, the differential viability (reversal) in experiment [6] (H69AR cells + 2 uM doxorubicin) is -8.89% (inactive). The inhibition in experiment [7] was 3.2% (inactive); in experiment [8] it was 22.4% (inactive).

In general, viability refers to a read-out of living cells in per cent, often relative to untreated cells. As usually defined, the inhibition is the drop in the measured response relative to a control, in per cent.
